# Bioassay records: PubChem, Broad Institute
# DENV2 CPE rescue = DENV2-induced cell death inhibition; DENV2-infected cells, cytopathic effect rescue, plate reader; CPE inhibition, % at 9.99 µM; 350,000 tested, 1.7% active; AID 651640; in the data active = CPE inhibition above about 20%, passing the limit was not always enough; inconclusive = no clear call, values can overlap the other calls; tested in BHK-21 cells;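 also: 0% = median of neutral control wells and 100% = median of positive control wells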
# SIRT5 inh = blocks human SIRT5 desuccinylation of peptide | AID 652115 | inhibition, % at 15 µM | Q9NXA8 | Purified SirT5, succinyl-peptide AMC, trypsin-coupled fluorescence | 330,000 tested, 1.1% active; in the data active = inhibition above about 15%; inconclusive = no clear call, values can overlap the other calls
# Target sequence (Q9NXA8 whole entry, looked up): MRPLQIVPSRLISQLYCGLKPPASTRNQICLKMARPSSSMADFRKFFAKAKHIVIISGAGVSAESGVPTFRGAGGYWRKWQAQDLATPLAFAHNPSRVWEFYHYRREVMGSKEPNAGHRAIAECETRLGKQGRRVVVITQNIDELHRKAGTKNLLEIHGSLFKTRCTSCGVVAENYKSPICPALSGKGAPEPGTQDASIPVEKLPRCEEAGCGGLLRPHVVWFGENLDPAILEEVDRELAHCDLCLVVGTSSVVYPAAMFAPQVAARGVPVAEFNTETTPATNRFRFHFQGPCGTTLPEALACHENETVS
# E-selectin induc = induces E-selectin expression in human endothelial cells; P16581; HUVEC E-selectin immunofluorescence imaging; normalized: neutral wells 0, TNF-alpha wells 100; activation, % at 7.58 µM; 260,000 tested, 0.37% active; AID 686992;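 active = mean E-selectin-positive cell signal at least 10% of the positive control, reached in at least 60% of replicates, without over 20% cell loss; inconclusive = no rule given, readout overlaps actives, possibly toxicity-flagged; inactive = the rest, including those meeting only one limit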
#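 Test system: HUVEC | Signal: Immunofluorescence imaging | Read-out: Percent E-selectin-positive cells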
# Starred values were filed as active, the others as inactive; ? = inconclusive; / = no result shown. A selection: hits, their analogues and other compounds. The true share with any hit is near 2.8%.
SMILES,DENV2 CPE rescue,SIRT5 inh,E-selectin induc
C[C@@H]1CN([C@H](C)CO)S(=O)(=O)c2ccc(C#Cc3cccc(F)c3)cc2O[C@@H]1CN(C)S(=O)(=O)c1ccccc1F,-4,18*,-1
CC(C)NC(=O)Nc1ccc2c(c1)CC(=O)N([C@@H](C)CO)C[C@@H](C)[C@@H](CN(C)Cc1ccc(Oc3ccccc3)cc1)O2,-4,2,-4
C[C@@H]1CN([C@@H](C)CO)C(=O)c2cc(C#Cc3cccnc3)cnc2O[C@H]1CN(C)Cc1ccc(F)cc1,11,3,0
CC(C)C1C(=O)N(Cc2cn(CCC3OCCO3)nn2)CCS(=O)(=O)N1Cc1ccc(-c2ccc(Cl)c(Cl)c2)cc1 (stereo unspecified),25*,8,/
Cc1ccc(S(=O)(=O)N(C)C)cc1NC(=O)CN1CCN(Cc2ccccc2)CC1,0,-4,/
COCC(=O)N(C)C[C@H]1Oc2ncc(C#Cc3cccnc3)cc2C(=O)N([C@@H](C)CO)C[C@@H]1C,10,2,16
COc1ccc(S(=O)(=O)N2CCC3CC2c2cc(-c4ccc5c(c4)OCO5)ccc23)cc1 (stereo unspecified),89*,-1,0
COc1ccc(NC(=O)C2CCCN(c3cnccn3)C2)c(OC)c1 (stereo unspecified),-4,16*,/
CO[C@H]1CC[C@@H]2CCOc3c(C#N)cccc3C(=O)N(C)C[C@H](OC)[C@@H](C)C(=O)N(C)C[C@@H]1O2,?,-3,0
C[C@H](CO)N1C[C@H](C)[C@@H](CN(C)C(=O)Nc2ccccc2)Oc2ncc(-c3ccccc3)cc2C1=O,3,/,2
N=C1/C(=C/c2ccc(Br)o2)C(=O)N=C2SC(CC(=O)N3CCCC3)=NN12,-2,26*,/
C[C@H]1CN([C@@H](C)CO)C(=O)c2cc(NS(=O)(=O)c3cn(C)cn3)ccc2O[C@@H]1CN(C)Cc1ccc(C(=O)O)cc1,-5,2,/
O=C(Nc1ccc(Cc2ccc(NC(=O)C3CC3)cc2)cc1)C1CC1,-4,-1,-2
COc1ccc(/C=C/c2nnc(NC(=O)C(C)(C)C)s2)cc1,70*,-1,/
C[C@H](CO)N1C[C@H](C)[C@H](CN(C)Cc2ccc(C(=O)Nc3ccccc3N)cc2)Oc2ccc(NC(=O)Cn3cnnn3)cc2CC1=O,55*,/,-2
COc1ccc2c3c(n(C)c2c1)[C@H](CO)N(C(=O)Nc1ccc(F)cc1)CC31CN(Cc2cccc(F)c2)C1,-29,/,0
CN(C)C(=O)c1cccc(-c2cccc(-c3nc(C(=O)N4CCOCC4)cc4c3[C@@H](CCO)N([S@](=O)C(C)(C)C)C4)c2)c1,1,5,0
CC=Cc1ccc2n(c1=O)C[C@@H]1[C@@H](CO)[C@H](C(=O)NCC3CC3)[C@H]2N1S(=O)(=O)c1cn(C)cn1 (mixture of isomers),12,-50,0
CO[C@@H]1CN(C)C(=O)c2cc(NC(=O)C3CCC3)ccc2OC[C@@H](C)N(Cc2ccncc2)C[C@@H]1C,41*,-8,0
Cc1ccccc1-c1ccnc2[nH]n(-c3ccccc3)c(=O)c12,-1,24*,0
C[C@@H]1CCCCO[C@@H](CN(C)Cc2ccc3c(c2)OCO3)[C@H](C)CN([C@H](C)CO)C(=O)c2cc(NC(=O)NC3CCCCC3)ccc2O1,?,-9,0
Cc1ccc(SC(=O)c2c(C)noc2-c2cc(C)on2)cc1,41*,-3,2
O=C(CSc1ccc2nnc(-c3ccccn3)n2n1)Nc1ccccc1,71*,0,0
O=C(C[C@@H]1CC[C@@H]2[C@H](COC[C@@H](O)CN2Cc2cccc(Cl)c2)O1)N1CCOCC1,11,8,0
CCCN(C)C[C@H]1Oc2cc(-c3cccc(OC)c3)ccc2S(=O)(=O)N([C@H](C)CO)C[C@H]1C,6,-1,0
SMILES,DENV2 CPE rescue,SIRT5 inh,E-selectin induc
COc1ccc(NC(=S)N2CCC(C(=O)c3ccc(Cl)cc3)CC2)cc1,6,-2,/
CS(=O)(=O)N1CCc2cc(C(=O)NC3CC3)ccc21,2,7,27*
Cc1ccccc1NC(=O)c1ccc(S(=O)(=O)N(C)C)cc1,51*,/,0
CCC(C(=O)N1CCOCC1)n1nc(C)c2c(C)n(-c3ccccc3)nc2c1=O (stereo unspecified),1,6,9
COc1ccccc1CN(C)C(=O)C(c1ccccc1)c1ccccc1,7,-2,0
C[C@H]1CN([C@@H](C)CO)C(=O)c2cc(-c3ccc(C#N)cc3)cnc2O[C@H]1CN(C)CC1CCOCC1,-7,-9,0
O=C(CCCN1C(=O)/C(=C\c2cccs2)SC1=S)Nc1ccc(O)cc1C(=O)O,1,-3,/
CCCNC(=O)N1CC(=O)N2[C@H](CO)[C@@H](c3ccc(-c4ccc(F)cc4)cc3)[C@@H]2C1,2,26*,0
CN(Cc1ccccc1)C(=O)c1ccc(NC(=O)Cc2ccc(NC(=O)C3CCN(C(=O)C4CCCCC4)CC3)cc2)cc1,10,-3,3
C[C@H]1CN([C@@H](C)CO)C(=O)c2cc(NC(=O)NC3CCCCC3)ccc2O[C@@H]1CN(C)CC1CCCCC1,-12,1,/
COc1ccc(NC(=O)N2CC3(C2)CN(C(=O)C2CCC2)[C@H](CO)c2c3c3ccc(OC)cc3n2C)cc1,16,4,0
CO[C@@H]1CN(C)C(=O)c2ccc(NS(=O)(=O)c3ccc(C)cc3)cc2OC[C@H](C)N(C(=O)NC(C)C)C[C@H]1C,/,/,0
C[C@H](CO)N1C[C@H](C)[C@@H](CN(C)S(=O)(=O)c2ccc(Cl)cc2)Oc2ccc(NC(=O)Nc3ccc(F)cc3)cc2CC1=O,0,10,-13
CO[C@H]1CC[C@@H]2CCN(C)C(=O)[C@@H](C)[C@@H](OC)CN(C)C(=O)c3cccc(C#N)c3OC[C@@H]1O2,-2,2,0
COc1ccc(C2Nc3ccccc3C(=O)N2NS(C)(=O)=O)c(OC)c1 (stereo unspecified),-3,15*,0
C[C@H](CO)N1C[C@H](C)[C@H](CN(C)Cc2ccc3c(c2)OCO3)OCCCC[C@H](C)Oc2ccc(NC(=O)NC3CCCCC3)cc2C1=O,26*,0,0
Cc1ccc(S(=O)(=O)N(C)C[C@H]2OCCCC[C@H](C)Oc3ccc(NS(=O)(=O)c4ccc(Cl)cc4)cc3C(=O)N([C@H](C)CO)C[C@H]2C)cc1,-2,26*,0
Cc1ccc(-c2ccc3c(c2)O[C@H](CN(C)C(=O)C2CCCCC2)[C@@H](C)CN([C@H](C)CO)S3(=O)=O)cc1,/,/,1
COc1ccc(C(CNC(=O)COc2cc(C)ccc2Cl)N2CCCCC2)cc1 (stereo unspecified),37*,0,/
C[C@@H]1CCCCO[C@H](CN(C)C(=O)Nc2ccc(C(F)(F)F)cc2)[C@@H](C)CN([C@@H](C)CO)C(=O)c2cc(NC(=O)C3CCCCC3)ccc2O1,22*,4,1
COc1ccc(CN2C[C@@H](C)[C@@H](OC)CN(C)C(=O)c3cc(NC(=O)c4nc5ccccc5s4)ccc3OC[C@H]2C)cc1,-1,/,0
C[C@H]1CN([C@@H](C)CO)C(=O)CCCn2nncc2CO[C@@H]1CN(C)S(=O)(=O)c1ccccc1F,70*,-3,1
C[C@H](CO)N1C[C@H](C)[C@H](CN(C)Cc2cccc(C(=O)O)c2)Oc2ncc(C#CCN(C)C)cc2C1=O,-3,-4,/
C[C@@H]1CN([C@H](C)CO)C(=O)c2cc(NC(=O)Cn3cnnn3)ccc2O[C@H]1CN(C)Cc1ccc(C(=O)Nc2ccccc2N)cc1,4,/,0
